Screens from PubChem BioAssay.
KCNQ1 act – potentiators or activators of KCNQ1 channel, primary screen, cell-based, thallium flux, high-throughput. 310,000 tested, 0.35% active. B-score at 10 µM. Potassium voltage-gated channel subfamily KQT member 1 (Homo sapiens), P51787. AID 2648, 2010. CHO-K1 KCNQ1, thallium flux FluxOR fluorescence; hits give high values;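 active means fluorescence ratio B-score, a plate-corrected score, at least three library SD, with initial intensity B-score within 5 SD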
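Test system: CHO-K1 cells stably expressing KCNQ1 / Medium: assay buffer / Also added: depolarizing K+/Tl+ stimulus, K2SO4 and Tl2SO4 each 12.5 mM in 5x stock / Incubation: 90 min dye loading and 20 min compound exposure, both at room temperature / Signal: thallium influx via FluxOR fluorescence, kinetic imaging / Evaluation: B score of baseline-normalized fluorescence ratio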
Cl transport mod – KCC2 cotransporter modulators, thallium flux, primary screen, cell-based, HEK293 KCC2, FluoZin-2 fluorescence, MLSMR | Solute carrier family 12 member 5 (Homo sapiens), Q9H2X9 | B-score of Tl+ flux slope (higher = more flux/activation; lower = inhibition) at 10 µM | 190,000 tested, 2.2% active | AID 1456, 2008 | KCC2 cells, thallium flux FluoZin-2 fluorescence;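 active means thallium flux slope and its plate-corrected score both differing from the plate sample mean at a set confidence after two filtering rounds, in either direction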;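 further: slope of fluorescence scaled to starting intensity during 10 to 20 s after thallium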
KCNK9 block – KCNK9 potassium channel inhibitors, primary screen, HEK293 cells, thallium flux | B-score at 10 µM | FluxOR thallium flux fluorescence; hits give low values | 310,000 tested, 1.2% active;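 active means ratio B-score over 3 SD below the library mean, with starting fluorescence within 5 SD of its mean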;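 further: negative B-score means less thallium flux so channel inhibition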
hERG protect – hERG rescue from dofetilide block, primary screen, cell-based, CHO-hERG, FluxOR thallium flux, dofetilide IC70; dofetilide IC70 present; 310,000 tested, 0.51% active; Voltage-gated inwardly rectifying potassium channel KCNH2 (Homo sapiens), Q12809; activation (rescue from dofetilide block), less the hit threshold, % at 10 µM;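 active means activation above the mean of controls blocked by dofetilide plus 5 SD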;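 further: thallium influx through hERG after potassium depolarization seen as dye fluorescence rise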
Target sequence (Q12809 whole entry, looked up): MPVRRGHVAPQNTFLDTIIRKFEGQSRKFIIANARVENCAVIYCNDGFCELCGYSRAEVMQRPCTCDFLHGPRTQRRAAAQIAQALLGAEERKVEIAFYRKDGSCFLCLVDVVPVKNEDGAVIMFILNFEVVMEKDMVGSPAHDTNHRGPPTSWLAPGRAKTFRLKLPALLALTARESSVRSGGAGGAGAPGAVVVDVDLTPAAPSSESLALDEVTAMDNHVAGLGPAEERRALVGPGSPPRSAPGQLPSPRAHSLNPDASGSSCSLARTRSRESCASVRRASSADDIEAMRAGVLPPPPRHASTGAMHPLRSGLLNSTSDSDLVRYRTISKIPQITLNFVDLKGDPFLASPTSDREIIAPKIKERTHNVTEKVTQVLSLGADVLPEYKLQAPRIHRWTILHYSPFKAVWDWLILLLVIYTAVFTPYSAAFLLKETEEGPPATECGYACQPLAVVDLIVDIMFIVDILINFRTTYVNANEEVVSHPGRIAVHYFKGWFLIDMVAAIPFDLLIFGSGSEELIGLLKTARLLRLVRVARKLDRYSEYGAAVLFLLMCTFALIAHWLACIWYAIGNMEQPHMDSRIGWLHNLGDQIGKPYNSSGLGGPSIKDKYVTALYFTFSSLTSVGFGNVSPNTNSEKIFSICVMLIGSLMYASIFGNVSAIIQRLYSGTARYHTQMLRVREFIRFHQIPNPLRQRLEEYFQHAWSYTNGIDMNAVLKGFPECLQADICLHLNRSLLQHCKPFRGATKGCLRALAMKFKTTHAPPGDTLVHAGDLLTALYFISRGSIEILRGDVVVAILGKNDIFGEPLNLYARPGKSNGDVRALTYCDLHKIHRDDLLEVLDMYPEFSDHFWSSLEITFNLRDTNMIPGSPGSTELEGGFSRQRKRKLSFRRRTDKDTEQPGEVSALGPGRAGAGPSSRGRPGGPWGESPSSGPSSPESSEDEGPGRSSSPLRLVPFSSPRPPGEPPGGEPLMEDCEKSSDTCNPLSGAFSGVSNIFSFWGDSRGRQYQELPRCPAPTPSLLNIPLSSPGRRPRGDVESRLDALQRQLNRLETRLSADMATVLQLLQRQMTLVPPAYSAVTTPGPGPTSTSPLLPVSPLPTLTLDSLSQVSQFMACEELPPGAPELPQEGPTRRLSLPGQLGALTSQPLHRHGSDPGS
KCNK3 inh – human KCNK3 channel inhibitors, primary screen, CHO cells, FluxOR thallium flux, B-score | Potassium channel subfamily K member 3 (Homo sapiens), O14649 | AID 602410, 2012 | FluxOR fluorescence; hits give low values | 340,000 tested, 0.84% active | B-score at 10 µM;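 active means B-score under library mean minus 4 SD, starting fluorescence ratio at most library mean plus 5 SD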;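 further: more negative B-score means stronger inhibition of thallium flux through KCNK3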
KCNQ1 block – inhibitors of human KCNQ1 channel, primary screen, cell-based, thallium flux, high-throughput. 310,000 tested, 1.3% active. CHO-K1 KCNQ1, FluxOR thallium flux fluorescence; hits give high values. B-score at 10 µM;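 active means compounds whose thallium flux B-score, printed positive for inhibition, exceeds three library SD while starting fluorescence stays within three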;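 further: channel opened by potassium depolarization with thallium stimulus after 20 min compound exposure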
KCNK9 inh conf – KCNK9 potassium channel inhibitors, confirmation, HEK293 cells, thallium flux, duplicate. shares compounds with KCNK9 block. FluxOR thallium flux fluorescence. inhibition, % at 10 µM. 4,900 tested, 43% active;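 active means thallium signal inhibited by more than 5 SD of the compound-free buffer control wells, on both duplicate plates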;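 further: 0% = assay buffer control wells without compound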
Kir21 sel – mouse Kir2.1 channel inhibition, confirmation, selectivity assay for KCNK9 modulator project, cell-based, HEK293, thallium flux; shares compounds with KCNK9 block; 4,900 tested, 4% active; AID 492993, 2010; inhibition, % at 10 µM; Kir2.1 cells, FluxOR thallium flux fluorescence;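 active means thallium signal drop more than 5 SD beyond the mean of the no-compound control wells, seen in both duplicate plates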;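 further: signal is fluorescence rise after thallium addition divided by baseline fluorescence; plate controls were assay buffer only for no effect and full block by chlorpromazine control for full effect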
KCNK9 uninduced – thallium flux in non-induced HEK293 cells, confirmation, counter-screen for KCNK9 inhibitor project, cell-based, second counter screen, non-induced KCNK9-HEK293; FluxOR thallium flux; shares compounds with KCNK9 block; 4,900 tested, 40% active; inhibition, % at 10 µM;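 active means thallium signal drop beyond 5 SD of the untreated control mean, on both duplicate plates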;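 further: plate controls were buffer only IC0 wells for no effect and SID17386958 at its maximal inhibitory level for full effect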
The depositor's hits bear a star; i = inactive; . = not tested or not shown. Sampled rows, rich in hits. Any-hit rate of the full collection: about 4.1%.

SMILES | KCNQ1 act | Cl transport mod | KCNK9 block | hERG protect | KCNK3 inh | KCNQ1 block | KCNK9 inh conf | Kir21 sel | KCNK9 uninduced
O=C(OC(C(=O)Nc1cc(Cl)cc(Cl)c1)c1ccccc1)C1=COCCO1 (centres undefined) | i | -0.049 | i | -8 | i | i | . | . | .
COc1ccc(S(=O)(=O)Nc2ccc(CC#N)cc2)cc1 | . | 0.7 | . | . | i | . | . | . | .
CCOC(=O)C1CCCN(c2c(C(=O)c3ccccc3)cnc3ccccc23)C1 (centres undefined) | i | -2.4 | i | -19 | i | i | . | . | .
COc1ccc(NC(=O)CN2CCN(c3c(C)cccc3C)CC2)cc1 | i | . | i | -8 | i | i | i | i | i
CCn1c(CCCOc2ccc(Cl)cc2Cl)nnc1SCC(=O)Nc1cc(F)ccc1C | i | -0.71 | -9.7* | -6 | i | i | 58%* | i | 30%*
N/C(Cc1ccccc1)=N\OC(=O)c1cccc2ccccc12 | i | . | -11* | -5 | i | i | i | i | i
Fc1ccc(-c2nc3c(Cl)cc(C(F)(F)F)cn3c2Cl)cc1 | i | . | i | -12 | i | i | . | . | .
COc1ccccc1-c1cccc([C@@H]2C[C@H]3[C@H](CON3C)CN2C(C)=O)c1 | . | . | . | . | i | . | . | . | .
CCOC(=O)c1sc(-c2ccccc2)cc1NC(=O)Nc1ccccc1 | i | 0.89 | i | -11 | i | i | i | i | i
S=C(NCc1ccc2c(c1)OCO2)NC1CCN(Cc2ccccc2)CC1 | i | . | i | -7 | i | i | . | . | .
O=C(CN1CCN(c2ccccc2O)CC1)Nc1cc(S(=O)(=O)N2CCCC2)ccc1Cl | . | . | . | . | i | . | . | . | .
O=C(NC1CCOCC1)C1CCC(=O)N(Cc2cccc(C(F)(F)F)c2)C1 (centres undefined) | i | . | i | -4 | i | i | . | . | .
CN(CC1CCCN(CCc2cccc(C(F)(F)F)c2)C1)C(=O)c1cc2ccccc2o1 (centres undefined) | i | . | i | -21 | i | i | i | i | i
O=C(COC(=O)/C=C/c1cccc(C(F)(F)F)c1)NCc1cccs1 | . | . | . | . | i | . | . | . | .
CC12CCC3C(CCC4CC(O)CCC43C)C1CC(O)C2 (centres undefined) | . | . | . | . | i | . | . | . | .
O=C(CCl)NCCCCCCCCCNC(=O)CCl | i | 0.76 | i | -17 | i | i | . | . | .
CCCN(CC(=O)Nc1cccc(Br)c1)CC(=O)Nc1ccc(F)c(F)c1F | i | 0.049 | -15* | -4 | i | i | 72%* | i | 50%*
COC(=O)C(Cc1ccc(OC(=O)c2ccc(C(F)(F)F)cc2)cc1)N1Cc2ccccc2C1=O (centres undefined) | i | 0.65 | i | -10 | i | 6* | i | i | i
CCCCN(C(=O)c1ccc(Cl)cc1)C1CC2CCC(C1)N2C (centres undefined) | i | 0.42 | i | -7 | i | i | . | . | .
CCCCC1(c2ccc(F)cc2)NC(=O)N(CC(=O)Nc2ccc(N3CCOCC3)cc2)C1=O (centres undefined) | . | . | . | . | i | . | . | . | .
O=c1[nH]c(NNC(=S)NC2CCCCC2)nc2c1C1(CCCC1)Cc1ccccc1-2 | i | -0.11 | i | -14 | i | 6* | i | i | i
O=C(C1COc2ccccc2O1)N1CCN(c2ccc([N+](=O)[O-])cc2)CC1 (centres undefined) | . | . | . | . | i | . | . | . | .
CC1(C)Cc2c(C#N)c(N3CCCC3)nc(-c3ccco3)c2CO1 | i | . | i | -26 | i | i | i | i | i
O=C(/C=C1\NC2(CCCC2)Cc2ccccc21)C(=O)N/N=C/c1ccc(O)c(O)c1 | i | -0.51 | -10* | -17 | i | i | 48%* | i | 30%*
COc1ccccc1N1CCN(C(=O)CSc2nc3ccccc3nc2N2CCC(C)CC2)CC1 | i | . | i | -15 | i | i | i | i | i
SMILES | KCNQ1 act | Cl transport mod | KCNK9 block | hERG protect | KCNK3 inh | KCNQ1 block | KCNK9 inh conf | Kir21 sel | KCNK9 uninduced
COC(=O)c1c[nH]c2c1-c1cc(C(=O)OCc3ccccc3)n(S(=O)(=O)c3ccc(C)cc3)c1C(=O)C2=O | . | . | . | . | i | . | . | . | .
Cc1ccccc1C(=O)NNC(=O)C1CCN(C(=O)Nc2ccccc2)CC1 | i | . | i | -13 | i | i | . | . | .
CCOc1cc(C(=O)OCC(=O)Nc2ccc(F)cc2Cl)ccc1OCC(=O)N1CCOCC1 | . | . | . | . | i | . | . | . | .
COC(=O)CN1C(c2cccc(Cl)c2)=Nc2ccc(Cl)cc2C1c1ccccc1 (centres undefined) | i | -0.2 | -16* | -6 | i | i | 58%* | i | 47%*
CC(C)Cc1ccc(C(C)C(=O)OCC(=O)c2c[nH]c3ccccc23)cc1 (centres undefined) | i | . | -10* | -4 | i | i | 24%* | i | 42%*
C=C(C)CCC(C)N1CCC(n2nccc2NC(=O)CCCc2ccccc2)CC1 (centres undefined) | i | . | i | -8 | i | i | . | . | .
Cc1ccc(-c2nc3cnccn3c2Nc2ccc3c(c2)OCO3)cc1 | i | 1.5 | -8.6* | -7 | i | i | 44%* | i | i
CCOC(=O)c1c(NC(=O)CSc2c[nH]c3ccccc23)sc2c1CCCC2 | i | 1.4 | i | -8 | i | i | i | i | i
COc1ccc2nc(Nc3ccccc3OC)sc2c1 | i | 0.29 | i | -14 | i | i | . | . | .
COC(=O)C1=C(C)OC(N)=C(C#N)C1c1cc(OC)c(OCC(N)=O)cc1Cl (centres undefined) | i | 1.6 | i | -3 | i | i | . | . | .
Cc1ccc(S(=O)(=O)c2cc3ccccc3oc2=O)cc1 | i | 0.23 | i | -9 | i | i | . | . | .
